According to ChEMBL document CHEMBL3414425, “Synthesis and biological evaluation of new imidazo[2,1-b][1,3,4]thiadiazole-benzimidazole derivatives” (Eur J Med Chem, 2015):
Converted amounts (≈) assume the structure as drawn. The source made the active and inactive calls. The calls are words filed in the database; no cut-off is given here.

Experiments:
[1] = test system: Mycobacterium tuberculosis; test: Antitubercular activity against Mycobacterium tuberculosis H37Rv ATCC 27294/XDR-TB incubated for 28 days by agar dilution method; assay type: functional; conditions: 672 h
Procedure, shortened: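 Agar dilution: two-fold dilutions in Middlebrook 7H11 agar with OADC. Inoculum from fresh 7H11/OADC slants adjusted to 1 mg/mL wet weight in 0.05% Tween 80 saline, diluted 10^-2 (~10⁷ cfu/mL); 5 µL spotted per tube. Incubated 37 °C; MIC, lowest concentration fully inhibiting growth, read after 28 days, in triplicate.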

Staphylococcus aureus [2] = test: Antibacterial activity against Staphylococcus aureus at 0.5 mg/ml incubated for 18 hrs by well plate technique; assay type: functional; conditions: for zone of inhibition at 500 µg/mL: read-out: DIZ
Procedure, shortened: (§1)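 Bacteria kept on nutrient agar at 37 °C, grown statically in nutrient broth (start ~10-100 cfu/mL) at 37 °C for 18-24 h. Suspensions diluted in saline and spread on nutrient agar, then wells cut with a cork borer. Compound in DMSO at 1 or 0.5 mg/mL added to wells, 37 °C, 18 h. Inhibition zone diameter measured minus DMSO value; triplicate; streptomycin standard.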

Pseudomonas aeruginosa [3] = test: Antibacterial activity against Pseudomonas aeruginosa at 1 mg/ml incubated for 18 hrs by well plate technique; assay type: functional; conditions: for zone of inhibition at 1000 µg/mL: read-out: DIZ; procedure, shortened: as §1
[4] = test system: Chrysosporium keratinophilum; test: Antifungal activity against Chrysosporium keratinophilum at 0.5 mg/ml incubated for 3 days; assay type: functional; conditions: for zone of inhibition at 500 µg/mL: 72 h, read-out: IZ
Procedure, shortened: (§2)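 Well plate method on potato dextrose agar. Fungal stock suspended in distilled water with Tween 80 and swabbed over plates. Samples in DMSO at 1 and 0.5 mg/mL added to wells, incubated 25 °C for 3 days, then scored for inhibition zones; fluconazole standard.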

[5] = Antioxidant activity assessed as DPPH radical scavenging activity incubated for 10 mins by UV-visible spectrometry; assay type: physicochemical
Procedure, shortened: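 DPPH free-radical scavenging; absorbance read at 517 nm against a methanol blank. % scavenging = (A control − A sample)/A control × 100.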

[6] = test system: Chrysosporium keratinophilum; test: Antifungal activity against Chrysosporium keratinophilum at 1 mg/ml incubated for 3 days; assay type: functional; conditions: for zone of inhibition at 1000 µg/mL: 72 h, read-out: IZ; procedure, shortened: as §2
Candida albicans [7] = test: Antifungal activity against Candida albicans at 0.5 mg/ml incubated for 3 days; assay type: functional; conditions: for zone of inhibition at 500 µg/mL: 72 h, read-out: IZ; procedure, shortened: as §2
Escherichia coli [8] = test: Antibacterial activity against Escherichia coli at 1 mg/ml incubated for 18 hrs by well plate technique; assay type: functional; conditions: for zone of inhibition at 1000 µg/mL: read-out: DIZ; procedure, shortened: as §1
Candida albicans [9] = test: Antifungal activity against Candida albicans at 1 mg/ml incubated for 3 days; assay type: functional; conditions: for zone of inhibition at 1000 µg/mL: 72 h, read-out: IZ; procedure, shortened: as §2
Aspergillus flavus [10] = test: Antifungal activity against Aspergillus flavus at 1 mg/ml incubated for 3 days; assay type: functional; conditions: for zone of inhibition at 1000 µg/mL: 72 h, read-out: IZ; procedure, shortened: as §2
Salmonella typhi [11] = test: Antibacterial activity against Salmonella typhi at 1 mg/ml incubated for 18 hrs by well plate technique; assay type: functional, Salmonella enterica subsp. enterica serovar Typhi; conditions: for zone of inhibition at 1000 µg/mL: Salmonella enterica, read-out: DIZ; for diameter of the inhibition zone (DIZ): Salmonella enterica subsp. enterica serovar Typhi
Procedure, shortened: (§3)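 Well diffusion on nutrient agar; strains kept on nutrient agar at 37 °C, grown statically in nutrient broth 18-24 h at 37 °C, diluted in saline, 0.1 ml spread per plate. Compounds in DMSO at 1 and 0.5 mg/mL added to cork-bored wells; 18 h at 37 °C. Inhibition zone diameter measured, DMSO value subtracted; triplicate; streptomycin reference.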

Staphylococcus aureus [12] = test: Antibacterial activity against Staphylococcus aureus at 1 mg/ml incubated for 18 hrs by well plate technique; assay type: functional; conditions: for zone of inhibition at 1000 µg/mL: read-out: DIZ; procedure, shortened: as §1
Salmonella typhi [13] = test: Antibacterial activity against Salmonella typhi at 0.5 mg/ml incubated for 18 hrs by well plate technique; assay type: functional, Salmonella enterica subsp. enterica serovar Typhi; conditions: for zone of inhibition at 500 µg/mL: Salmonella enterica, read-out: DIZ; for diameter of the inhibition zone (DIZ): Salmonella enterica subsp. enterica serovar Typhi; procedure, shortened: as §3
Escherichia coli [14] = test: Antibacterial activity against Escherichia coli at 0.5 mg/ml incubated for 18 hrs by well plate technique; assay type: functional; conditions: for zone of inhibition at 500 µg/mL: read-out: DIZ; procedure, shortened: as §1
Pseudomonas aeruginosa [15] = test: Antibacterial activity against Pseudomonas aeruginosa at 0.5 mg/ml incubated for 18 hrs by well plate technique; assay type: functional; conditions: for zone of inhibition at 500 µg/mL: read-out: DIZ; procedure, shortened: as §1
Aspergillus flavus [16] = test: Antifungal activity against Aspergillus flavus at 0.5 mg/ml incubated for 3 days; assay type: functional; conditions: for zone of inhibition at 500 µg/mL: 72 h, read-out: IZ; procedure, shortened: as §2

SMILES | MIC [1] [µg/mL] | zone of inhibition at 500 µg/mL (Staphylococcus aureus [2]) [mm] | zone of inhibition at 1000 µg/mL (Pseudomonas aeruginosa [3]) [mm] | inhibition zone (IZ) [4] | inhibition (INH) [5] [%] | zone of inhibition at 1000 µg/mL [6] [mm] | zone of inhibition at 500 µg/mL (Candida albicans [7]) [mm] | zone of inhibition at 1000 µg/mL (Escherichia coli [8]) [mm] | zone of inhibition at 1000 µg/mL (Candida albicans [9]) [mm] | zone of inhibition at 1000 µg/mL (Aspergillus flavus [10]) [mm] | zone of inhibition at 1000 µg/mL (Salmonella typhi [11]) [mm] | zone of inhibition at 1000 µg/mL (Staphylococcus aureus [12]) [mm] | zone of inhibition at 500 µg/mL (Salmonella typhi [13]) [mm] | zone of inhibition at 500 µg/mL (Escherichia coli [14]) [mm] | zone of inhibition at 500 µg/mL (Pseudomonas aeruginosa [15]) [mm] | zone of inhibition at 500 µg/mL (Aspergillus flavus [16]) [mm] | diameter of the inhibition zone (DIZ) (Staphylococcus aureus [2]) | diameter of the inhibition zone (DIZ) (Pseudomonas aeruginosa [3]) | inhibition zone (IZ) [6] | inhibition zone (IZ) (Candida albicans [7]) | other results
Cc1ccc(-c2nc3sc(C)nn3c2-c2nc3cc(Cl)ccc3[nH]2)cc1 | 50 (≈ 132 µM) | 7 | 9 | inactive | 30.6 | 2 | 1 | 8 | 4 | 3 | 8 | 10 | 7 | 5 | 6 | 1 | – | – | – | – | –
Cc1ccc(-c2nc3sc(C)nn3c2-c2nc3cc([N+](=O)[O-])ccc3[nH]2)cc1 | 50 (≈ 128 µM) | – | – | inactive | 28.9 | – | – | – | – | – | – | – | – | – | – | – | inactive | inactive | inactive | inactive | diameter of the inhibition zone (DIZ) (Escherichia coli [8]): inactive; inhibition zone (IZ) (Candida albicans [9]): inactive; inhibition zone (IZ) (Aspergillus flavus [10]): inactive; diameter of the inhibition zone (DIZ) (Salmonella typhi [11]): inactive; diameter of the inhibition zone (DIZ) (Staphylococcus aureus [12]): inactive; diameter of the inhibition zone (DIZ) (Salmonella typhi [13]): inactive; diameter of the inhibition zone (DIZ) (Escherichia coli [14]): inactive; diameter of the inhibition zone (DIZ) (Pseudomonas aeruginosa [15]): inactive; inhibition zone (IZ) (Aspergillus flavus [16]): inactive
COc1ccc(-c2nc3sc(-c4ccc(C)cc4)nn3c2-c2nc3ccccc3[nH]2)cc1 | 12.5 (≈ 28.6 µM) | – | – | inactive | 21.6 | – | – | – | – | – | – | – | – | – | – | – | inactive | inactive | inactive | inactive | diameter of the inhibition zone (DIZ) (Escherichia coli [8]): inactive; inhibition zone (IZ) (Candida albicans [9]): inactive; inhibition zone (IZ) (Aspergillus flavus [10]): inactive; diameter of the inhibition zone (DIZ) (Salmonella typhi [11]): inactive; diameter of the inhibition zone (DIZ) (Staphylococcus aureus [12]): inactive; diameter of the inhibition zone (DIZ) (Salmonella typhi [13]): inactive; diameter of the inhibition zone (DIZ) (Escherichia coli [14]): inactive; diameter of the inhibition zone (DIZ) (Pseudomonas aeruginosa [15]): inactive; inhibition zone (IZ) (Aspergillus flavus [16]): inactive
Cc1ccc(-c2nn3c(-c4nc5ccccc5[nH]4)c(-c4ccc(F)cc4)nc3s2)cc1 | 12.5 (≈ 29.4 µM) | 11 | 13 | – | 22.6 | 5 | 4 | 13 | 6 | 6 | 15 | 14 | 13 | 9 | 10 | 4 | – | – | – | – | zone of inhibition at 500 µg/mL [4]: 3 mm
Cc1nn2c(-c3nc4cc(Cl)ccc4[nH]3)c(-c3ccc(F)cc3)nc2s1 | 25 (≈ 65.1 µM) | 6 | 13 | – | 39.5 | 8 | 7 | 11 | 9 | 7 | 10 | 9 | 7 | 8 | 10 | 5 | – | – | – | – | zone of inhibition at 500 µg/mL [4]: 6 mm
COc1ccc(-c2nc3sc(-c4ccc(F)cc4)nn3c2-c2nc3ccccc3[nH]2)cc1 | 12.5 (≈ 28.3 µM) | – | – | inactive | 25.4 | – | – | – | – | – | – | – | – | – | – | – | inactive | inactive | inactive | inactive | diameter of the inhibition zone (DIZ) (Escherichia coli [8]): inactive; inhibition zone (IZ) (Candida albicans [9]): inactive; inhibition zone (IZ) (Aspergillus flavus [10]): inactive; diameter of the inhibition zone (DIZ) (Salmonella typhi [11]): inactive; diameter of the inhibition zone (DIZ) (Staphylococcus aureus [12]): inactive; diameter of the inhibition zone (DIZ) (Salmonella typhi [13]): inactive; diameter of the inhibition zone (DIZ) (Escherichia coli [14]): inactive; diameter of the inhibition zone (DIZ) (Pseudomonas aeruginosa [15]): inactive; inhibition zone (IZ) (Aspergillus flavus [16]): inactive
